Results: ChEMBL document CHEMBL2177004, “Synthesis and SAR of b-annulated 1,4-dihydropyridines define cardiomyogenic compounds as novel inhibitors of TGFβ signaling” (J Med Chem, 2012)
pIC50: −log10 of the molar value. The source made the active and inactive calls. The calls are words filed in the database; no cut-off is given here.

Experiments:
[1] = target: T1, Activin receptor type-1B (Homo sapiens) (UniProt P36896); conditions: 2.5 uM
T1 sequence (whole entry): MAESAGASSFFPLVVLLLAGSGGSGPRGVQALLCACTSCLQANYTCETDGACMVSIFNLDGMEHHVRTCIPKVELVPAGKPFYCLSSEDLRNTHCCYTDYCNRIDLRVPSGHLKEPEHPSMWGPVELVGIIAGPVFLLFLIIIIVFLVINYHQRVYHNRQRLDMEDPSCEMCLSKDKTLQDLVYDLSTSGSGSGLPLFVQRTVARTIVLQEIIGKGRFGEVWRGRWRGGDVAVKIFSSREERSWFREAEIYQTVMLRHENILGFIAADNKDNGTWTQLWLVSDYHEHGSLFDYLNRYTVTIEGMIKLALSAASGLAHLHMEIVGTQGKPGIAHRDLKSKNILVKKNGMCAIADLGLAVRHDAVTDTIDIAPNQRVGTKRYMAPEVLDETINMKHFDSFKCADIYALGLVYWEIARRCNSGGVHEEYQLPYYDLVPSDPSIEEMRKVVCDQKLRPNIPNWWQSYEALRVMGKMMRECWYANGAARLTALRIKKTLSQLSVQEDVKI

[2] = target: T2, Activin receptor type-1C (Homo sapiens) (UniProt Q8NER5); conditions: 2.5 uM
T2 sequence (whole entry): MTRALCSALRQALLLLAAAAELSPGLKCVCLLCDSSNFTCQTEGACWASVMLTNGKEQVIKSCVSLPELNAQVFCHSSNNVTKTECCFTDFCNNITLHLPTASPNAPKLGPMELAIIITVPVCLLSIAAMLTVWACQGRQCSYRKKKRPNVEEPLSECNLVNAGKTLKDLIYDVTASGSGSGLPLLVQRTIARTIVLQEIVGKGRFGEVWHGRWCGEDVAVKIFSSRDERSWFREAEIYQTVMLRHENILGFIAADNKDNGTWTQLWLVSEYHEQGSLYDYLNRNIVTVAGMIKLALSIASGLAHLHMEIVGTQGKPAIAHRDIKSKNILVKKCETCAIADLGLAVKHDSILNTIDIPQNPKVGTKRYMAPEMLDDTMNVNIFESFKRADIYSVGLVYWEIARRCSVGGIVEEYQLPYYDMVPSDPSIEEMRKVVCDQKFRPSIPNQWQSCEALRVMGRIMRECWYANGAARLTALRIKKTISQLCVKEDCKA

[3] = target: TGF-beta receptor type-2 (Homo sapiens, UniProt P37173); test: Inhibition of TGBR2 signaling in human HEK293T cells assessed as inhibition of SMAD activation after 2 to 22 hrs by dual Luciferase Assay; format: cell-based, HEK-293T
Sequence of TGF-beta receptor type-2 (P37173 whole entry): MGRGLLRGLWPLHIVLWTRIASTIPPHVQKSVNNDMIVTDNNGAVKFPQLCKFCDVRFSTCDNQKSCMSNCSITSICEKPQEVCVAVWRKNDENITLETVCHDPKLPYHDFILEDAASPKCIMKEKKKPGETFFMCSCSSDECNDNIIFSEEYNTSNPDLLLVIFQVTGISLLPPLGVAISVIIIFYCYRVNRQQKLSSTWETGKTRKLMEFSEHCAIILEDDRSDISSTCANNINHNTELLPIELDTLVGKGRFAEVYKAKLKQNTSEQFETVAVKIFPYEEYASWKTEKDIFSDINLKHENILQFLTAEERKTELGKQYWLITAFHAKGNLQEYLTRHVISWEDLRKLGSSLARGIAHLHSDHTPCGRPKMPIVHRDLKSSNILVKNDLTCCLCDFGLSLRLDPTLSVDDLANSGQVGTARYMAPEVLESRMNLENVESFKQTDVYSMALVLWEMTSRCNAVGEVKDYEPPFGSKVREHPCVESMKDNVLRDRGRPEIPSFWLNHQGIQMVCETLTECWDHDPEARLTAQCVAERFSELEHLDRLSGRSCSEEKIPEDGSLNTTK

[4] = tested on: HEK-293T; test: Inhibition of Activin receptor signaling in activin A-stimulated human HEK293T cells assessed as inhibition of SMAD activation at 2.5 uM after 2 to 22 hrs by dual Luciferase Assay; format: cell-based
Summary of the method: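 HEK-293T cells bulk co-transfected with an SBE-4–firefly luciferase reporter and a TK-driven Renilla plasmid for normalization, in DMEM with 2% FBS. After 12–14 h, cells were replated at 25,000/well in DMEM with 1% FBS and rested 2 h. Compound was then added with Activin A (10 ng/mL) for 20–22 h. Dual luciferase read-out was compared with DMSO, run in triplicate, with ≥2 independent experiments.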

[5] = Inhibition of calcium transients in mouse HL-1 cells after 10 mins using Fluo-4 by fluorescene assay; format: functional
Summary of the method: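 HL-1 murine atrial cells plated at 25,000/well on gelatin (0.02%)/fibronectin (5 μg/mL) in Claycomb medium with 10% FBS and 0.1 mM norepinephrine. Loaded with Hoechst 33342 and Fluo-4 for 30 min at 37 °C, then 30 min at room temperature. Washed with Tyrode's (pH 7.4); compound in Tyrode's 10 min at room temperature. 10 s videos at 33 frames/s; kinetic parameters from image analysis.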

[6] = tested on: CGR8; test: Promotion of cardiogenesis in mouse CGR8 cells carrying Myh6-GFP compound treated at 2.5 uM on days 3 to 5 measured on day 10 post differentiation by GFP reporter assay; format: functional, cell-based
Summary of the method: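 CGR8 mESCs carrying a Myh6 (α-MHC)-GFP reporter seeded in LIF-free high-glucose DMEM with 10% FBS to differentiate. Compound given on days 3–5; α-MHC-GFP fluorescence quantified by high-content imaging on day 10. Data normalized at lower concentrations.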

[7] = tested on: J1 (Mus musculus); test: Inhibition of mesoderm formation in mouse J1 cells carrying brachyury/T-GFP compound treated on day 1 measured on day 4 of differentiation by flow cytometry
[8] = tested on: CGR8; test: Promotion of cardiogenesis in mouse CGR8 cells carrying Myh6-GFP compound treated at 1 to 5 uM on days 3 to 5 measured on day 10 post differentiation by GFP reporter assay; format: functional, cell-based
Summary of the method: (§1)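 Differentiation used CGR8 mESCs carrying a Myh6 (α-MHC)-GFP reporter, seeded in LIF-free high-glucose DMEM with 10% FBS. Compound was given on days 3–5 of differentiation. α-MHC-GFP fluorescence was quantified by high-content imaging on day 10, and data were normalized.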

[9] = tested on: CGR8; test: Inhibition of cardiogenesis in mouse CGR8 cells carrying Myh6-GFP compound treated at high concentration on days 3 to 5 measured on day 10 post differentiation by GFP reporter assay; format: functional, cell-based
Summary of the method: as §1

[10] = tested on: CGR8; test: Promotion of cardiogenesis in mouse CGR8 cells carrying Myh6-GFP compound treated at 5 uM on days 3 to 5 measured on day 10 post differentiation by GFP reporter assay; format: functional, cell-based
Summary of the method: as §1

| SMILES | inhibition [4] | inhibition (INH) [5] | inhibition [7] | also measured |
| --- | --- | --- | --- | --- |
| NC(=O)c1ccc(-c2nc(-c3ccccn3)c(-c3ccc4c(c3)OCO4)[nH]2)cc1 | – | – | – | inhibition [1]: 99%; inhibition [2]: 99% |
| CCOC(=O)C1=C(C)NC2=C(C(=O)CC(C)(C)C2)C1c1ccc(-c2ccccc2)cc1 (racemic) [listing 1 of 2 here] | – | – | – | pIC50 [3]: 6.07 |
| CCOC(=O)C1=C(C)NC2=C(C(=O)CC(C)(C)C2)C1c1ccc(-c2ccccc2)cc1 (racemic) [listing 2 of 2 here] | 51% | – | – | – |
| COC(=O)C1=C(C)NC2=C(C(=O)CC(C)(C)C2)C1c1cccc(-c2ccc3[nH]ccc3c2)c1 (racemic) | 24% | – | – | – |
| CCCC1CC(=O)C2=C(C1)NC(C)=C(C(=O)OC)C2c1ccc(-c2ccccc2)cc1 (single isomer, unassigned; (+)) [listing 1 of 2 here] | – | 58% | – | – |
| CCCC1CC(=O)C2=C(C1)NC(C)=C(C(=O)OC)C2c1ccc(-c2ccccc2)cc1 (single isomer, unassigned; (+)) [listing 2 of 2 here] | – | – | Active | Activity [6]: Active |
| COC(=O)C1=C(C)NC2=C(C(=O)CC(C)(C)C2)C1c1cccc(-c2ccc3[nH]ccc3c2)c1 (single isomer, unassigned; (+)) | 55% | – | Active | – |
| CCCC1CC(=O)C2=C(C1)NC(C)=C(C(=O)OC)C2c1ccc(-c2ccccc2)cc1 (single isomer, unassigned; (-)) [listing 1 of 2 here] | – | 85% | – | – |
| CCCC1CC(=O)C2=C(C1)NC(C)=C(C(=O)OC)C2c1ccc(-c2ccccc2)cc1 (single isomer, unassigned; (-)) [listing 2 of 2 here] | – | – | Active | Activity [6]: inactive |
| COC(=O)C1=C(C)NC2=C(C(=O)CC(C)(C)C2)C1c1cccc(-c2ccc3[nH]ccc3c2)c1 (single isomer, unassigned; (-)) | 68% | – | – | – |
| CCOC(=O)C1=C(C)NC2=C(C(=O)CC(C)(C)C2)C1c1ccc(-c2ccccc2)cc1 (stereo in doubt; (+)1) [listing 1 of 2 here] | – | 44% | – | pIC50 [3]: 6.34 |
| CCOC(=O)C1=C(C)NC2=C(C(=O)CC(C)(C)C2)C1c1ccc(-c2ccccc2)cc1 (stereo in doubt; (+)1) [listing 2 of 2 here] | 49% | – | Active | Activity [8]: Active; inhibition [9]: Dose-dependent effect; Activity [10]: Active |
| CCOC(=O)C1=C(C)NC2=C(C(=O)CC(C)(C)C2)C1c1ccc(-c2ccccc2)cc1 (stereo in doubt; (-)1) [listing 1 of 2 here] | – | 87% | – | pIC50 [3]: 5.16 |
| CCOC(=O)C1=C(C)NC2=C(C(=O)CC(C)(C)C2)C1c1ccc(-c2ccccc2)cc1 (stereo in doubt; (-)1) [listing 2 of 2 here] | 41% | – | Active | Activity [8]: Active |
| COC(=O)C1=C(C)NC(C)=C(C(=O)OC)C1c1ccccc1[N+](=O)[O-] [NIFEDIPINE] | – | 66% | – | – |
